Data: ChEMBL document CHEMBL5365542, “Difluoromethyl-1,3,4-oxadiazoles Are Selective, Mechanism-Based, and Essentially Irreversible Inhibitors of Histone Deacetylase 6” (J Med Chem, 2023)
Calls of active or inactive are those of the source. The calls are words filed in the database; no cut-off is given here.

Key:
[1] = biological target: T1, Protein deacetylase HDAC6 (Homo sapiens) (UniProt Q9UBN7); experiment: (§1) Irreversible inhibition of N-terminal GST tagged human recombinant HDAC6 (1 to 1215 residues) expressed in Sf9 insect cells using Z-Lys(Ac)-AMC as fluorogenic substrate at 2.5 uM preincubated for 1 hr followed by 100-fold dilution and substrate addition measured every 0.5 mins for 60 mins by microplate reader analysis
T1 sequence (whole entry): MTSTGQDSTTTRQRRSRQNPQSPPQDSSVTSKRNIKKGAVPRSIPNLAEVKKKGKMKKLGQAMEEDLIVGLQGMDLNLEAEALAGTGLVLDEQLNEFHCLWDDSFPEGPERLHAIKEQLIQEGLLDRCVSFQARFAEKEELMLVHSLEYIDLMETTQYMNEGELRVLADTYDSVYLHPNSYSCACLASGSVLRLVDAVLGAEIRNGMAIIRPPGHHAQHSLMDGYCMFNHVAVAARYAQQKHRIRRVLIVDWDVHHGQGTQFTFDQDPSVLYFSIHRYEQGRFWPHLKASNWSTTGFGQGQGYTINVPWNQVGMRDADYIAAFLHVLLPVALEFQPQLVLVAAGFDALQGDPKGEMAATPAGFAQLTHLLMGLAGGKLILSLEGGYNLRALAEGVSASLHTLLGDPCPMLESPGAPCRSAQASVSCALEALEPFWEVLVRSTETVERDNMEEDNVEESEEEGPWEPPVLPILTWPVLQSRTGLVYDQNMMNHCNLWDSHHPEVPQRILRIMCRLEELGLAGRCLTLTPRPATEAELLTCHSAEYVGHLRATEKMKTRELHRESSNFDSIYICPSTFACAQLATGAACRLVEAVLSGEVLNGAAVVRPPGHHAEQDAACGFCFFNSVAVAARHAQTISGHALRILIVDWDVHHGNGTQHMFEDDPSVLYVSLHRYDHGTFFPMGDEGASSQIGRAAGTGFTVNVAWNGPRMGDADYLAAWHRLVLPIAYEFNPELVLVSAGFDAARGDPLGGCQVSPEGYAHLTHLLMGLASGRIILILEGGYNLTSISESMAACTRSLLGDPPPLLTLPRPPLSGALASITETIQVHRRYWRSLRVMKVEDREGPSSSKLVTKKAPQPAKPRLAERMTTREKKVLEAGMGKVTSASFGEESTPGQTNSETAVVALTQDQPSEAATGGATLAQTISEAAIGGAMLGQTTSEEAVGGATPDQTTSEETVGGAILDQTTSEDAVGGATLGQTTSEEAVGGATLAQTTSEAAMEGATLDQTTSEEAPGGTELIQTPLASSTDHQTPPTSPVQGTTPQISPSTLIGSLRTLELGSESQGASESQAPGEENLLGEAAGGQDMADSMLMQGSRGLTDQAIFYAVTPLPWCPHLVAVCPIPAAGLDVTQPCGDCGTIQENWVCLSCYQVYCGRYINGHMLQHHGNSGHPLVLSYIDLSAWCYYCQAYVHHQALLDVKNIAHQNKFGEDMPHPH
Outline: (§2)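 It was then diluted 100-fold in buffer or in inhibitor at the original concentration. Finals were 220 pg/μL enzyme, 93 μM ZMAL and 20 ng/μL trypsin. AMC release was read every 0.5 min for 60 min at 37 °C; triplicates.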

[2] = biological target: T2, Histone deacetylase 6 (Danio rerio) (UniProt F8W4B7); experiment: Irreversible inhibition of Danio rerio HDAC6 using RHKK(Ac)-AMC as fluorogenic substrate at 100 uM preincubated for 1 hr followed by dialysis for 21 hrs and substrate addition for 30 mins by microplate reader analysis; conditions: Sf9
T2 sequence (whole entry): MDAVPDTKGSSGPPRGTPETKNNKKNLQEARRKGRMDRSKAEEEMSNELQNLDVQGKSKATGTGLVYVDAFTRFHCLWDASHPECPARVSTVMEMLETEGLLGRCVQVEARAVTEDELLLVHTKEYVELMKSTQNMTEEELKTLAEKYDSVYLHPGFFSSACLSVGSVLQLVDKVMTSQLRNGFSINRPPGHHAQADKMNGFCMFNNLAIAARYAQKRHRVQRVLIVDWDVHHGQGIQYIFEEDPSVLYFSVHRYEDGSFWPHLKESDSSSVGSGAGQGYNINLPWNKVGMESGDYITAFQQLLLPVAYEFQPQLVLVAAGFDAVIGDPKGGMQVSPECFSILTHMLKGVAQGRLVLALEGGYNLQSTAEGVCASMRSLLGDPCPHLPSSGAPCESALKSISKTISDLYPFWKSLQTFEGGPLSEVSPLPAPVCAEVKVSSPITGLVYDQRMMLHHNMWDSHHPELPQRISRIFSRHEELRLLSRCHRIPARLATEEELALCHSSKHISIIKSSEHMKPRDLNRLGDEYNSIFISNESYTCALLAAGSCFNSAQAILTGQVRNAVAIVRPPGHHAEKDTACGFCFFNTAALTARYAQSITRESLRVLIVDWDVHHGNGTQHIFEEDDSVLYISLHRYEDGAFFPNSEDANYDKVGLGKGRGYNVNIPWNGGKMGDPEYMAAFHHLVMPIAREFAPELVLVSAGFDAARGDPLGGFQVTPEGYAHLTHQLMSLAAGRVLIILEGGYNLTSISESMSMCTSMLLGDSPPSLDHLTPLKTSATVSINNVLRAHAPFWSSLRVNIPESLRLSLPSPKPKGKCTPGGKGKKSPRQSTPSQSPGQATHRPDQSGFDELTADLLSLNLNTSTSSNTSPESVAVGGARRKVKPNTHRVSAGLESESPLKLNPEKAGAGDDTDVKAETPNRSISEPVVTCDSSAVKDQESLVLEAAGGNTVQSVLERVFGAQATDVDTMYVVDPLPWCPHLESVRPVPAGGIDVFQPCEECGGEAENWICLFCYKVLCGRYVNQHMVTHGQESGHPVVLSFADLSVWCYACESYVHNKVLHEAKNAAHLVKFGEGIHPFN
Outline: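 zCD2 at 1 μM was incubated with 100 μM inhibitor for 1 h, then dialysed at 4 °C against HEPES pH 7.5 buffer with 0.25% DMSO, overnight, sampled at 6 and 21 h. Each sample was mixed with 250 μM RHKK(Ac)-AMC (pre-mix level) for 30 min. Trypsin/TSA developer was then added and fluorescence read at ex 360/em 460. Triplicates.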

[3] = biological target: T1, Protein deacetylase HDAC6 (Homo sapiens); experiment: (§3) Binding affinity to N-terminal GST tagged human recombinant HDAC6 (1 to 1215 residues) expressed in Sf9 insect cells using Z-Lys(Ac)-AMC as fluorogenic substrate assessed as induced-fit mechanism by measuring hyperbolic relationship between Kobs and inhibitor concentration measured every 0.5 mins for 45 mins
Outline: (§4)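 Finals were 220 pg/μL enzyme, 93.0 μM ZMAL (5× KM; KM 19.27 μM) and 20 ng/μL trypsin. AMC read continuously (ex 360/em 460) at 37 °C. Curves fitted for kobs, then kobs vs [I] fitted; triplicates.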

[4] = biological target: T1, Protein deacetylase HDAC6 (Homo sapiens); experiment: as §1, with “6.5” for “2.5”; outline: as §2
[5] = biological target: T1, Protein deacetylase HDAC6 (Homo sapiens); experiment: as §3, with “single step slow binding” for “induced-fit”, “linear” for “hyperbolic”; outline: as §4

## FC(F)c1nnc(-c2cnc(NCc3ccccc3)nc2)o1
[1]
  inhibition: Active
[2]
  inhibition: Active
[3]
  Activity: Active

## FC(F)(F)c1nnc(-c2cnc(NCc3ccccc3)nc2)o1
[4]
  inhibition: inactive
[5]
  Activity: Active
